Test results taken from paper PMC7059760 (ACS applied materials & interfaces, 2019).
≈ marks a conversion by molar mass, not a printed value. Like-named read-outs stand apart in the source and are kept apart here.

Assays:
[1] = test system: antibenzothiostrobin mAb 4E8; set-up: species or system murine; conditions: ITC; ratio of binding constants versus monomer
Method in brief: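 Isothermal titration calorimetry at 25 °C. All samples were diluted in 10 mM BB and degassed. The mAb was in the cell, with water in the reference cell and buffer titrated as control. Peptide in the syringe was 260 μM (monomer), 150 μM (dimer) or 50 μM (tetramer). Run used 20 injections, 60 s initial delay and 1000 rpm stirring. N, K, ΔH and ΔS were obtained from a one-site fit, with a c value checked for quality.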

antibenzothiostrobin mAb [2] = conditions: competitive phage ELISA; cited from earlier work
antibenzothiostrobin mAb [3] = conditions: noncompetitive phage ELISA; cited from earlier work
antibenzothiostrobin mAb [4] = conditions: ic-ELISA; cited from earlier work
antibenzothiostrobin mAb [5] = conditions: noncompetitive FIA, synthetic peptide FITC-Ahx-CPDIWPTAWC; cited from earlier work
antibenzothiostrobin mAb [6] = conditions: competitive FIA, synthetic peptide FITC-Ahx-CSGLAEFMSC; cited from earlier work
antibenzothiostrobin mAb [7] = assay: Inner filter effect immunoassay; format: binding, murine; conditions: ratio of SC50 values; analyte benzothiostrobin
Method in brief: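 Homogeneous competitive format. The UCNP probe was NaYF4:Yb,Er, amine-silica coated and glutaraldehyde-coupled to the monomer, dimer or tetramer peptidomimetic, and the absorber was mAb-conjugated gold nanoflowers. Standard and both probes were mixed in BB for 1 h at 37 °C with gentle shaking. Emission at 657 nm was read under 980 nm laser excitation. ΔI (I−I0) was plotted against log analyte concentration, and SC50 was taken as 50% signal saturation.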

In the case of “(Ac-CSGLAEFMSC)2KK (bicyclic or more) [dimer]”, the “fold higher affinity for mAb compared to monomer” value [1] is reported as 1.87 fold.
In the case of CO/C=C(/C(=O)OC)c1ccccc1CSc1nc2ccccc2s1 [benzothiostrobin], the IC50 (antibenzothiostrobin mAb [2]) is given as 0.94 ng/mL (≈ 0.00253 µM), the SC50 (antibenzothiostrobin mAb [3]) is given as 2.27 ng/mL and the IC50 (antibenzothiostrobin mAb [4]) is given as 7.55 ng/mL (≈ 0.0203 µM). For the same compound, the SC50 (antibenzothiostrobin mAb [5]) was 93.4 ng/mL and the IC50 (antibenzothiostrobin mAb [6]) was 16.8 ng/mL (≈ 0.0452 µM).
With “((Ac-CSGLAEFMSC)2K)2KK (bicyclic or more) [tetramer]” the “fold higher affinity for mAb compared to monomer” value [1] was 13.6 fold, the “improvement of IFE-IA sensitivity compared to dimer” value (antibenzothiostrobin mAb [7]) was roughly 3 fold and the “improvement of IFE-IA sensitivity compared to monomer” value (antibenzothiostrobin mAb [7]) was “approximately 6 fold”.
